Screens deposited in PubChem by Sanford-Burnham Center for Chemical Genomics.
TIM10 inh: inhibits growth of TIM10 yeast strain. S. cerevisiae TIM10 strain growth, BacTiter-Glo luminescence, 24 h. 330,000 compounds, 1.4% hits. inhibition, % at 10 µM. AID 463195;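 active = inhibition of 40% or more at the single tested concentration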;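 note: wild-type TIM10 isogenic control strain grown at permissive 25 °C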
tim23-1 inh: growth inhibitors of tim23-1 mutant yeast | S. cerevisiae tim23-1 growth, BacTiter-Glo luminescence, 24 h | inhibition, % at 20 µM | 330,000 compounds, 1.3% hits | AID 463212;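 active = growth inhibition of the mutant yeast at or above 50%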;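 note: temperature-sensitive mutant grown at 25 °C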
CHOP UPR activ: apoptotic UPR (CHOP) activation; CHO-CHOP luciferase reporter, luminescence; percent of tunicamycin response over DMSO baseline; activation, % at 10 µM; 330,000 compounds, 0.34% hits; AID 449763;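 active = at 10 µM dose, activation of 40% or more, normalized to positive control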
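Test system: CHO-CHOP cells, stable luciferase reporter of PERK-eIF2a-CHOP signalling | Quantity: 500 CHO-CHOP cells per well | Buffer or medium: F12 plus 10% serum | Compound dosing: 10 µM single point, 0.5% DMSO | Schedule: 6 h compound treatment, 37 °C | Signal: Luciferase luminescence | Control set: Tunicamycin high control, DMSO low control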
XBP1 UPR activ: adaptive UPR (XBP1) activation | CHO-XBP1 luciferase reporter, IRE1-XBP1 UPR activation, luminescence; percent of tunicamycin response, DMSO as zero | activation, % at 20 µM | 330,000 compounds, 0.33% hits | AID 463104;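 active = versus positive control, 20 µM dose yields 30% or more activation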
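Material: CHO cell line with stable XBP1 luciferase reporter; schedule: 16-18 h cell attachment at 37 °C, then 6 h compound exposure; signal: glow luminescence from Steady-Glo reagent; medium: serum-containing F12 medium, 10% FBS; benchmarks: tunicamycin 10 µg/mL and vehicle-only wells; read-out: percent activation relative to tunicamycin reference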
tim10-1 inh: inhibits growth of tim10-1 mutant yeast. 330,000 compounds, 2.2% hits. inhibition, % at 20 µM. S. cerevisiae tim10-1 ts strain growth, BacTiter-Glo, 24 h. AID 463190;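 active = inhibition of at least 40%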;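 note: mutant grown at 25 °C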
tim10-1 confirm: confirmation of tim10-1 mutant yeast growth inhibitors; shares compounds with tim10-1 inh; inhibition, % at 20 µM; AID 463213; S. cerevisiae tim10-1 ts strain growth, BacTiter-Glo, 24 h; 7,400 compounds, 56% hits;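 active = inhibition of yeast growth at or above a set limit in either of two repeat tests at 20 µM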;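 note: tim10-1 mutant grown at permissive 25 °C to find synthetic lethal compounds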
A number is an active result; - = inactive; . = no result given. Shown are actives, neighbours in structure and some others; about 3.9% of the full set was active somewhere.

SMILES	TIM10 inh	tim23-1 inh	CHOP UPR activ	XBP1 UPR activ	tim10-1 inh	tim10-1 confirm
O=C(Nc1ccccc1)c1cccnc1NCCc1ccccc1	-	-	-	-	40	32
CC(C)N(Cc1ccccc1)C(=S)NC1CCCCC1	-	-	-	-	51.4	-
COC(=O)C1(Cc2cc(-c3cccc(Br)c3)no2)CCN(C(=O)OC(C)(C)C)CC1	-	-	-	-	41	-
COc1ccccc1C(=O)NCCC(=O)NCCCSc1ccccc1	-	-	-	-	-	.
Cc1nc(Nc2ccc(Cl)cc2Cl)sc1C(=O)Nc1ccccc1	-	-	-	-	47	31
Cc1cc(SCC(=O)N/N=C/c2ccco2)nc2ccccc12	-	-	-	-	40.0	-
CCOC(=O)c1cc(C(C)=O)n2ccccc12	-	-	-	-	-	.
CSCCC(NC(=O)c1ccccc1)C(=O)NNC(=O)c1csc(N2CCOCC2)n1 (configuration not stated)	-	-	-	-	-	.
COc1ccc(N=C2NC(=O)/C(=C/c3ccc(O)c(OC)c3)S2)cc1	-	-	-	-	-	.
COc1cccc(/C=N/n2c(C3CCCCC3)n[nH]c2=S)c1O	-	-	-	-	48.4	32.9
COc1cc(/C=C2\SC(=O)NC2=O)ccc1Oc1ccc([N+](=O)[O-])cc1[N+](=O)[O-]	-	-	-	-	-	.
COc1cccc(N2[C@@H](CC(C)=O)c3ccc(/C=C/C(C)=O)cc3S2(=O)=O)c1	-	-	-	-	44	34
Cc1ccc(C)c(CSc2nnc(-c3ccccn3)n2N)c1	-	-	-	-	44	-
O=c1[nH]cnc2nc(-c3ccccc3)c(-c3ccccc3)nc12	-	-	-	-	-	.
CC[C@]12c3[nH]c4ccc(Cl)cc4c3CCN1C(=O)[C@@H](CC(=O)NCCCn1ccnc1)C[C@@H]2C(=O)N1CCN(C(=O)C2CC2)CC1	-	-	-	-	-	.
COCCNC(=O)c1c(N)n(/N=C/c2cccs2)c2nc3ccccc3nc12	-	-	-	-	44	-
CC1=C(C)CC(C(=O)NC2CCN(C(C)C)CC2)C(C(=O)O)C1 (configuration not stated)	-	-	-	-	-	.
C=CCn1c(O)c2ccc(C(=O)N=NC(=O)COc3ccccc3F)cc2c1O	-	-	-	-	-	.
Cc1ccccc1N1CCN(c2ncnc3scc(-c4cccs4)c23)CC1	-	-	-	-	-	.
C=CCn1c(SCc2ccc(C#N)cc2)nnc1-c1cccc(Cl)c1	-	-	-	-	46.0	-
CC12CC(c3ccccc3O1)N(C(=O)c1ccco1)C(=S)N2c1ccccc1 (configuration not stated)	-	-	-	-	42	-
N/C(=N\S(=O)(=O)c1cc(C(F)(F)F)cc(C(F)(F)F)c1)c1ccncc1	-	-	-	-	-	.
COc1ccc(C(=O)Nc2cccc(NC(=O)c3ccc(OC)c(OC)c3)n2)cc1OC	-	-	-	-	-	.
CC[C@H]1C/C=C\Cc2ccccc2[C@H](C(=O)C[C@@H](O)CC(C)=O)OC1=O	-	-	-	-	-	.
Cc1c(Cl)cccc1NC(=S)N1CCc2ccccc2C1	-	-	-	-	51.2	-
SMILES	TIM10 inh	tim23-1 inh	CHOP UPR activ	XBP1 UPR activ	tim10-1 inh	tim10-1 confirm
COCCN1Cc2cccc(C(=O)Nc3ccc4c(c3)OCCO4)c2C1=O	-	-	-	-	45	-
Cc1ccc(OC(C)C(=O)N=Nc2c(O)[nH]c3ccc([N+](=O)[O-])cc23)cc1 (configuration not stated)	-	-	-	-	44	-
CCOC(=O)c1cnc2c(OC)cccc2c1N1CCN(c2ccc(OC)cc2)CC1	-	-	-	-	40	-
Cc1ccc(C)c(CN2CCC(n3nccc3NC(=O)CCCc3ccccc3)CC2)c1	-	-	-	-	-	.
CCOc1cc(/C=C2/NC(=O)N(Cc3ccccc3F)C2=O)ccc1O	-	-	-	-	-	.
CCC(C)Nc1ncnc2c1cnn2Cc1ccc(Cl)cc1 (configuration not stated)	-	-	-	-	42.5	-
CCCCn1nnnc1SCC(=O)c1ccccc1F	-	-	-	-	-	.
CCn1c2ccccc2c2nc3ccccc3nc21	-	-	-	-	43	35
O=C(CCCNC(=O)c1ccc(Cl)cc1)Nc1ccc(F)c(S(=O)(=O)N2CCOCC2)c1	-	-	-	-	-	.
COc1ccccc1C(=O)Nc1cc(C)on1	-	-	-	-	-	.
CC(=O)c1c(C)[nH]c(C(=O)Nc2nc(-c3ccccc3)c(C)s2)c1C	-	-	-	-	43	-
COc1cc2ccccc2cc1C(=O)N(CCN(C)C)c1nc2c(OC)ccc(OC)c2s1	-	-	-	-	46.3	-
CNc1nc(-c2ccccn2)nnc1-c1ccccc1	-	-	-	-	44.6	32.1
CCn1nc(C)c(C(=O)Nc2cc(Oc3cc(C)cc(C)c3)cc([N+](=O)[O-])c2)c1C	-	-	-	-	43	39
O=CNC1CCCc2c1[nH]c1ccc(Cl)cc21 (configuration not stated)	-	-	-	-	45	-
Cc1nnnn1/C(=C\c1ccccc1)C(=O)OCC(=O)NC(C)(C)C	-	-	-	-	45	34
Cc1cc2c(n1-c1ccc(Br)cc1)CC(C)(C)CC2=O	-	-	-	-	49	33
CN1CCN(CCCNc2c(C=O)c(=O)[nH]c3ccccc23)CC1	-	-	-	-	-	.
COc1cccc(/C=N/n2c(C3CCCCC3)n[nH]c2=S)c1OC	-	-	-	-	-	.
COc1ccc(S(=O)(=O)Cc2ccc(C(=O)NC3CC3)o2)cc1	-	-	-	-	-	.
CCN(CC)C(c1ccc(C)cc1)c1nnnn1C1CCCCC1 (configuration not stated)	-	-	-	-	44	-
CN(C)c1cccc(C(=O)Nc2cccc(F)c2)c1	-	-	-	-	-	.
C/C(=N\NC(=O)COc1ccc(C(C)(C)C)cc1)c1ccc2c(c1)OCCO2	-	-	-	-	41	-
Cc1ccc(-n2c(SCC(=O)Nc3ccc(N4CCOCC4)cc3)nc3ccccc3c2=O)cc1	-	-	-	-	-	.
Cc1cccc(C(C)C)c1NC(=O)C(C)OC(=O)Cn1cnc2c1c(=O)n(C)c(=O)n2C (configuration not stated)	-	-	-	-	-	.
CCOC(=O)c1cccc(NC(=O)c2ccccc2C)c1	-	-	-	-	-	.
C=CCc1ccc(O)c(-c2ccc(O)c(CC=C)c2)c1	-	-	-	-	45	48
O=C(N/N=C1\CCCc2ccccc21)c1ccc([N+](=O)[O-])cc1	-	-	-	-	46	-
COC(=O)N1C(=O)[C@@](c2ccccc2)(C2CCCC2)N1C(=O)OC	-	-	-	-	42	32
